The results in this text go back to ChEMBL document CHEMBL1125320, “Imidazole-5-acrylic acids: potent nonpeptide angiotensin II receptor antagonists designed using a novel peptide pharmacophore model” (J Med Chem, 1992).

Molecules are shown by their SMILES. pIC50: −log10 of the molar value.

Experiment [1] has as its target T1, Type-1 angiotensin II receptor (Oryctolagus cuniculus) (UniProt P34976).
T1 sequence (whole entry): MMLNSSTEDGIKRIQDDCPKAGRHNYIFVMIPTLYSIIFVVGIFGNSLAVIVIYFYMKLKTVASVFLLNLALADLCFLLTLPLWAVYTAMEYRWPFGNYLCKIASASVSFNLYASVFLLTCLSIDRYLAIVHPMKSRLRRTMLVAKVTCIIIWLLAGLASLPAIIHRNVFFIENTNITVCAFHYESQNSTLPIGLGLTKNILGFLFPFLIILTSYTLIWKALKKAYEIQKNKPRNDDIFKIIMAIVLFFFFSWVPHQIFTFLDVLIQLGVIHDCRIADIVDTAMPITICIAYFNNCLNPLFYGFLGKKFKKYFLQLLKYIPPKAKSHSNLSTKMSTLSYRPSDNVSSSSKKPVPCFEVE
The experiment is described as follows: (§1) Compound was evaluated for the inhibition of AII-induced vasoconstriction of the rabbit aorta. It counts as tissue-based. Summed up:
(§2)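 Isolated rabbit aorta ring segments mounted on metal supports attached to force displacement transducers. Cumulative angiotensin II concentration-response curves were run without antagonist or after a 30-min antagonist incubation.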

The target in experiment [2] is T2, Type-1 angiotensin II receptor B (Rattus norvegicus, UniProt P29089).
T2 sequence (P29089 whole entry): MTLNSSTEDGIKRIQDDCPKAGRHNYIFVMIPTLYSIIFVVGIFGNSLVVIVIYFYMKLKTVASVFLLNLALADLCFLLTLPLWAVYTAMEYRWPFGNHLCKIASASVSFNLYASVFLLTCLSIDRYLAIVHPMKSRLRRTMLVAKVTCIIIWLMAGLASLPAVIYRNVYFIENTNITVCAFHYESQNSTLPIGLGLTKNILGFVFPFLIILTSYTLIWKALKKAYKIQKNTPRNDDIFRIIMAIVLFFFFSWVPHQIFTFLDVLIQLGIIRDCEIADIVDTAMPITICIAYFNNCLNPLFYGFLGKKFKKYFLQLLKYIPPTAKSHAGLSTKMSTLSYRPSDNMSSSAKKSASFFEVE
The experiment is described as follows: Compound was evaluated for the inhibition of [125I]AII specific binding to rat mesenteric arteries. The procedure, abridged:
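Particulate fraction from rat mesenteric arteries incubated in Tris buffer with 80 pM [125I]angiotensin II, with or without antagonist, for 1 h at 25 °C. The incubation was stopped by rapid filtration, and filter-bound radioligand was counted on a γ counter. Inhibition of specific binding; n = 3-5.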

In the next experiment the target is T3, Angiotensin II receptor (Rattus norvegicus, UniProt P29089+P25095+P35351).
T3 sequence (P29089 whole entry): T2 sequence (P29089 whole entry)
T3 sequence (P25095 whole entry): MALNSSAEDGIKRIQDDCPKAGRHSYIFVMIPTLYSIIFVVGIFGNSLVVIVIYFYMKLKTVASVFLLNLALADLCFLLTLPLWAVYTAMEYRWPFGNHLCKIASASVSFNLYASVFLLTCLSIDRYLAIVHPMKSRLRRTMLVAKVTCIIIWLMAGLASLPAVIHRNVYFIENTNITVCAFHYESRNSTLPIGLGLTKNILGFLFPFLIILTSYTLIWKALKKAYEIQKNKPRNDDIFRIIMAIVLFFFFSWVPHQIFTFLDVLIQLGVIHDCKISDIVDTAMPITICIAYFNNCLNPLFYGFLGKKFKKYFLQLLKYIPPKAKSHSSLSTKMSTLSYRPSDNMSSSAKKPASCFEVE
T3 sequence (P35351 whole entry): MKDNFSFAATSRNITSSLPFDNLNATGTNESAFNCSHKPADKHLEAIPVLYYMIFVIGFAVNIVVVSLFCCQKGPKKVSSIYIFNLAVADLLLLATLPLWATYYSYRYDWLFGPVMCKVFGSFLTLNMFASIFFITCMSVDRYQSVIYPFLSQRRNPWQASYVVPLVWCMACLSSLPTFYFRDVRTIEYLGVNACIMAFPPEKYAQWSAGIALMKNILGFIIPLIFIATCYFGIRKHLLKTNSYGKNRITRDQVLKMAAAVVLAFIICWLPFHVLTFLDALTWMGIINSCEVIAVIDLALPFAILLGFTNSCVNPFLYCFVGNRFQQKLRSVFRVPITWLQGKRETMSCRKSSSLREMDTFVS
The experiment is described as follows: Inhibition of [125I]angiotensin II specific binding to rat mesenteric arteries. It counts as protein assay.

The target of experiment [3] is T1, Type-1 angiotensin II receptor (Oryctolagus cuniculus). The experiment is described as §1. The format is functional, tissue-based. Summed up:
as §2

For a further experiment, the system named is Rattus norvegicus. The experiment is described as follows: Compound was evaluated in vivo, for the dose that produced 50% inhibition of the pressor response to AII in conscious normotensive rats after intraduodenal administration. The format is functional. The following applies: read-out: ID50 (the source's name).

For orientation: pIC50 means the negative decadic logarithm of the IC50, by convention in mol/L. Higher therefore signals a small IC50. In turn, `CCCCc1ncc(/C=C(\Cc2cccc(Oc3ccccc3)c2)C(=O)O)n1Cc1ccccc1Cl` came in with a Kb in experiment [1] of 18.1 µM. For the same compound, the pIC50 in experiment [2] was 5.00.

In general, IC50 refers to the midpoint of a concentration-inhibition curve. A higher IC50 goes with lower potency. Turning to `CCCCc1ncc(/C=C(\Cc2ccc(O)c(O)c2)C(=O)O)n1Cc1ccccc1Cl`, the half-inhibitory concentration (IC50) on Angiotensin II receptor was determined as 0.058 µM. Further, the Kb in experiment [3] is 0.14 µM. Besides, the ED50 in the experiment on Rattus norvegicus is 20 mg/kg.
